Broadly, the inhibition is the relative decrease from the control value, in per cent.

A short description of experiment [1]: inhibitors of TNFa-induced NFkB p65 translocation, primary screen, imaging, HUVEC, MLSMR starter and 10KST1 sets (AID 438;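 active means inhibition above 20% together with a positive visual image hit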;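 further: compound added about 3h40 before a 20 min TNFalpha stimulation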;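 on inhibition: signal is the nuclear over cytoplasmic p65 intensity ratio per well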). To be noted: HUVEC TNFa-induced p65 nuclear translocation; cell count: measured here: nuclei count (cytotoxicity indicator), at 2.08 µM; inhibition: at 2 µM, stronger effect = higher value, 0% TNFa-plus-vehicle, 100% no-TNFa wells.
Experiment [2] can be described thus: inhibitors of mutant huntingtin aggregation, primary screen, imaging, exon1htt(103Q)mCFP cells, high-content imaging (AID 483;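 active means visual image review flags a hit and inhibition of aggregation exceeds 20%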;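 further: compound exposure lasted 3 days before fixation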;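 on nuclei count: percent of the per-plate median nuclei count of sample wells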). To be noted: exon1htt(103Q)mCFP cell line, aggregate imaging, at 2 µM; inhibition of aggregation: stronger effect = higher value; nuclei count: measured here: cell count, toxicity.
Experiment [3] can be described thus: inhibitors of E-selectin induction by TNFa, primary screen, imaging, HUVEC, immunofluorescence, MLSMR starter and 10KST1 sets (AID 487;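 active means visually confirmed hit in the image check and inhibition above 20%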;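 on inhibition: signal is fraction of cell area covered by stained E-selectin grains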;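 on nuclei count: 100% = median nuclei count of all wells on the same plate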). To be noted: HUVEC TNFalpha-induced E-selectin immunofluorescence imaging, at 2 µM; inhibition: stronger effect = higher value; nuclei count: measured here: cell number, toxicity.
Experiment [4] has as its target Voltage-gated potassium channel subunit beta-2 (Rattus norvegicus) (UniProt P62483). Nature of the experiment: KvBeta enzyme negative modulators, primary screen, biochemical, NADPH fluorescence (AID 622;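 active means fluorescence slope higher than the sample average by over 3 SD, cut at about -0.22 in these data, passing the limit was not always enough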;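 further: slope of raw intensity against log time taken from 70 to 1610 s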). To be noted: recombinant KvBeta, 4-cyanobenzaldehyde reduction, at 10 µM, stronger effect = higher value.
For experiment [5] the target is unchanged. Nature of the experiment: KvBeta positive modulators, primary screen, biochemical, NADPH fluorescence (AID 623;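 active means NADPH fluorescence slope more negative than the mean of all samples by about 3 SD, 99.7% confidence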;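 further: fluorescence intensity change per second fitted from 20 to 320 s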). To be noted: Recombinant KvBeta, NADPH fluorescence decrease slope, 10 min; at 10 µM; stronger effect = lower value.
Experiment [6] deals with Muscarinic acetylcholine receptor M4 (Homo sapiens) (UniProt P08173). The experiment is described as follows: compounds altering M4/GIRK thallium flux, either direction, primary screen, M4 allosteric agonist project, cell-based, HEK293 M4/GIRK, BTC-AM (AID 625;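 active means fluorescence slope after compound addition differing from the mean of all tested samples at 99.7% confidence, mostly higher but some lower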;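 further: thallium influx through GIRK channels coupled to M4 in HEK293 cells with BTC-AM dye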). The note with it: at 10 µM, actives lie on both sides. The gist of the method:
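Material: M4/GIRK1/GIRK2 stable HEK293 cell line. Medium: pH 7.3 thallium assay buffer. Dosing: single compound concentration, 10 µM final. Schedule: 1 h dye loading, 2 min kinetic read. Measured by: kinetic fluorescence with BTC-AM dye. Read-out: post-addition slope, 15–24 s, of baseline-normalized fluorescence. Benchmarks: carbachol and DMSO controls.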

Experiment [7] in a line: inhibitors of Sendai virus-induced IRF3 signaling, primary screen, TLR/RLR signaling modifier project, cell-based, Sendai virus stimulus, luciferase, 10K MLSCN set (AID 602276;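 active means inhibition at or above 50% at 10 µM; inactive means inhibition below 50%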;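 further: firefly luciferase from ISG56 promoter only with Renilla not read in this screen; 0% = Sendai virus plus DMSO and 100% = medium plus DMSO without virus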). The note with it: HEK293 RL24 IRF3 luciferase reporter, at 10 µM, stronger effect = higher value. A general note: In a reporter assay the amount or activity of a reporter protein is the signal.
A short description of experiment [8]: inhibitors of poly I:C-induced TLR3 signaling, primary screen, cell-based, poly I:C stimulus, luciferase, 10K MLSCN set (AID 602277). The note with it: HEK293-TLR3 RL24 IRF3 luciferase reporter, at 10 µM, stronger effect = higher value.
In experiment [9] the target is Alpha-2C adrenergic receptor (Homo sapiens) (UniProt P18825). The experiment is described as follows: modulators of alpha2C/GIRK thallium flux, primary screen, cell-based, HEK293 alpha2C/GIRK1/2 (AID 624;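 active means fluorescence slope after compound addition differing from the mean of all screened samples at 99.7% confidence, in either direction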;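 further: slope of fluorescence ratio to pre-addition baseline per second over 15 to 24 s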). To be noted: thallium flux BTC fluorescence, at 10 µM, actives lie on both sides.
A short description of experiment [10]: inhibitors of larval lipid processing in zebrafish, primary screen, whole organism, PED6 fluorescence, gall bladder and intestine (AID 686;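 active means a full or partial loss of lipid-probe fluorescence in the fish gall bladder, intestine or both, judged by eye; inactive means no fluorescence loss, or compound toxic to the fish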;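 further: larvae 5 to 7 days old with five fish per well; signal comes from phospholipase A2 cleavage of quenched PED6 carried via bile; overnight exposure to compound and PED6 before scoring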). The note with it: Zebrafish larvae PED6 lipid processing, fluorescence scoring; screened at 20 µM (by protocol). The gist of the method:
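System: live zebrafish larvae aged 5-7 days, whole organism; measure: graded gall bladder and intestinal fluorescence inhibition per well; incubation: overnight exposure; reagent: ingested quenched lipid PED6 at 100 nM; signal: By-eye fluorescence microscopy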

Active and inactive are the calls of the source.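 How the source made its calls, unless noted: active means inhibition of the reporter signal at or above 50%; inactive means inhibition below 50%.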

Chain of Muscarinic acetylcholine receptor M4 (Homo sapiens) (P08173 whole entry, looked up): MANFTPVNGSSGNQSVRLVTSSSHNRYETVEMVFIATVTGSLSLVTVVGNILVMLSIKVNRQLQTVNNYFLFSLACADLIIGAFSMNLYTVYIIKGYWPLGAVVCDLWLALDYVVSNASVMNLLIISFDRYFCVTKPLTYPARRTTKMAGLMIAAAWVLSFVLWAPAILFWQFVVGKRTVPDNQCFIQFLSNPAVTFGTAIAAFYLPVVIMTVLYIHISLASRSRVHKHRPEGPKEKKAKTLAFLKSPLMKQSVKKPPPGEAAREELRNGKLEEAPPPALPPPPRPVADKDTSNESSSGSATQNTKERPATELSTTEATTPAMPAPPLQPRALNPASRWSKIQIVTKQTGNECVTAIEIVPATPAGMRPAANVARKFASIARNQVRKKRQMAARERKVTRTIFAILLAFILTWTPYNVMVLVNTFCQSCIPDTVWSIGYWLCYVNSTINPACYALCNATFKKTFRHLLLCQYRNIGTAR
Chain of Voltage-gated potassium channel subunit beta-2 (Rattus norvegicus) (P62483 whole entry, looked up): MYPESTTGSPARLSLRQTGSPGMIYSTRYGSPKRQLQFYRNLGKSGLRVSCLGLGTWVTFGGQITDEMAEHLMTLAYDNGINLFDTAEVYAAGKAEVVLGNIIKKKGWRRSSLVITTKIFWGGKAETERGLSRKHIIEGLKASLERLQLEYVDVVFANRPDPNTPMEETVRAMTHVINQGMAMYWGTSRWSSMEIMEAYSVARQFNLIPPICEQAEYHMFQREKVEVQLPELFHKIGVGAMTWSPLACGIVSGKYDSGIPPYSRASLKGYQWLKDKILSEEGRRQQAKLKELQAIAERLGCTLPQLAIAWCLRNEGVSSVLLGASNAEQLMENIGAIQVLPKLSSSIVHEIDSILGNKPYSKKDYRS
Chain of Alpha-2C adrenergic receptor (Homo sapiens) (P18825 whole entry, looked up): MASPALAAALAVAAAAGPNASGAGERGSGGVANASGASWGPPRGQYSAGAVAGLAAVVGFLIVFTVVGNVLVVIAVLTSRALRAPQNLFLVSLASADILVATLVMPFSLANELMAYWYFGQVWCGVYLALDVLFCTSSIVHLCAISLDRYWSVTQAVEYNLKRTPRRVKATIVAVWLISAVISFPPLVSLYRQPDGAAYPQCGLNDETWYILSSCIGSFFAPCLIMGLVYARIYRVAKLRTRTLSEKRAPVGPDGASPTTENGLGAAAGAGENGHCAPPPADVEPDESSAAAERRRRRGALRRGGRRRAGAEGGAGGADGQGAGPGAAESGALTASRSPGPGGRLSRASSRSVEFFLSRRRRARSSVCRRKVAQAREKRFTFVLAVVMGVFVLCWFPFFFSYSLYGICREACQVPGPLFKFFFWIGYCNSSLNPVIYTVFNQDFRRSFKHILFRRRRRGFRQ

As to `CC1(C)Cc2noc(N)c2C(C)(C)N1OC(=O)c1ccccc1`, the cell count in experiment [1] came to 322. Besides, the inhibition in experiment [1] is 2.4% (inactive); in experiment [3], -48.1% (inactive); in [7], -2.74% (inactive); in experiment [8], 5.08% (inactive). For the same compound, in experiment [2], the inhibition of aggregation is 1.8% (inactive). Moreover, the nuclei count turned out to be 99% in [2] and 126% in experiment [3]. Besides, the fluorescence slope is -0.463 (inactive) in experiment [4] and 0.00527 (inactive) in [6]. In [5], the NADPH fluorescence slope was 1.8e-05 (inactive).

For `FC(F)Sc1nnc(-c2cccs2)n1-c1ccccc1`, the cell count in experiment [1] is 824. Moreover, the inhibition in experiment [1] is -5% (inactive); in experiment [3] it was -146% (inactive); in experiment [7], 17.7% (inactive); in experiment [8], 31% (inactive). Also, the inhibition of aggregation in [2] is -10.1% (inactive). Besides, the results for the nuclei count in experiment [2] and in experiment [3] were 95.3% and 122%, respectively. The fluorescence slope in experiment [4] was -0.532 (inactive); in experiment [6] it was 0.00612 (inactive). In addition, the NADPH fluorescence slope in [5] is -3.2e-05 (inactive).

As to `CC(C)CN(CC(C)C)c1nc(N)c(C#N)c(CC#N)c1C#N`, in experiment [1], the cell count is 326 and the inhibition was -7% (inactive). Besides, in experiment [2], the inhibition of aggregation is 9% (inactive) and the nuclei count is 102%. Moreover, in experiment [3], the inhibition is -60.7% (inactive) and the nuclei count came out at 120%. The fluorescence slope in experiment [4] was -0.318 (inactive). Moreover, the NADPH fluorescence slope in [5] was -5e-05 (inactive). The slope in experiment [9] was 0.00502 (inactive). Also, the compound was classed as inactive in [10]. The inhibition in experiment [8] is 62.5% (active).

As for `O=C(Nc1cccc(F)c1)c1ccc2c(c1)OCO2`, the cell count in [1] stood at 246. Further, the inhibition in experiment [1] was -2.1% (inactive); in [3], 80.7% (active); in experiment [7], -56.2% (inactive); in experiment [8] it was -121% (inactive). Besides, the inhibition of aggregation in [2] was 31.8% (inactive). Moreover, the nuclei count is 83.5% in experiment [2] and 85% in [3]. For the same compound, the figures for the fluorescence slope in [4] and in [6] were -0.597 (inactive) and 0.00384 (inactive), respectively. In addition, the NADPH fluorescence slope in [5] was 1.2e-05 (inactive).

For the compound `Cc1ccc(CNC(=O)c2coc(=O)c3ccccc23)o1`, the cell count in [1] is 581. Further, the inhibition is 0.6% (inactive) in [1], 58.5% (inactive) in [3] and 98.4% (active) in [8]. The inhibition of aggregation in experiment [2] was 4.6% (inactive). Besides, the nuclei count in experiment [2] is 102%; in [3], 55.6%. Also, the fluorescence slope is -0.445 (inactive) in experiment [4] and 0.00482 (inactive) in experiment [6]. Besides, in experiment [5], the NADPH fluorescence slope is -0.000402 (inactive).

For the compound `COCCCNCC(=O)Nc1ccc(OC(F)(F)F)cc1`, the cell count in [1] stood at 363. The inhibition is 14.4% (inactive) in experiment [1], -4.19% (inactive) in experiment [7] and -0.468% (inactive) in [8]. Besides, the inhibition of aggregation in experiment [2] is -4.3% (inactive). Further, the nuclei count in experiment [2] was 89.5%; in [3], 119%. Further, the fluorescence slope in experiment [4] is -0.403 (inactive). Further, the NADPH fluorescence slope in experiment [5] is -4.5e-05 (inactive). Besides, the slope in experiment [9] is 0.00627 (inactive). In addition, the call in [10] was inactive.

On to `O=C(O)CCc1ccc(-c2cccs2)n1CCC(=O)O`, for which the cell count in experiment [1] stood at 828. The inhibition in experiment [1] is -2.7% (inactive); in experiment [3] it was -43% (inactive); in experiment [7], 14.7% (inactive); in [8], 20.5% (inactive). Also, the inhibition of aggregation in [2] is -3.1% (inactive). Also, the nuclei count in [2] is 95.6%; in experiment [3], 116%. The fluorescence slope in experiment [4] is -0.55 (inactive); in [6], 0.00465 (inactive). The NADPH fluorescence slope in [5] was -5.2e-05 (inactive).

As for `c1ccc(Cn2nnc3c(N4CCC5(CC4)OCCO5)ncnc32)cc1`, the cell count in experiment [1] was 382. Besides, the inhibition in experiment [1] is -1.3% (inactive); in experiment [3], -346% (inactive); in experiment [7], 3.41% (inactive); in experiment [8] it was 6.57% (inactive). The inhibition of aggregation in experiment [2] is 0.3% (inactive). The nuclei count was 103% in [2] and 144% in [3]. Further, the fluorescence slope was -0.522 (inactive) in experiment [4] and 0.00535 (inactive) in experiment [6]. Besides, the NADPH fluorescence slope in experiment [5] was -5.2e-05 (inactive).

Consider `CC(=O)NC1(c2nnnn2CCOC(=O)Nc2ccc(Cl)cc2)CCCCC1`, for which the cell count in experiment [1] amounted to 559. For the same compound, the inhibition in experiment [1] is -12.5% (inactive); in experiment [3], -23.9% (inactive); in experiment [7], 9.27% (inactive); in [8] it was 8.82% (inactive). Moreover, the inhibition of aggregation in [2] was 2.9% (inactive). Further, the nuclei count in [2] was 84.6%; in [3], 91.3%. Further, the fluorescence slope in experiment [4] is -0.513 (inactive); in experiment [6], 0.0035 (inactive). The NADPH fluorescence slope in [5] is -0.000175 (inactive).

For the compound `O=C(COc1nnc2ccccn12)N1CCN(S(=O)(=O)c2ccccc2)CC1`, the cell count in experiment [1] turned out to be 691. The inhibition in experiment [1] is -3.3% (inactive); in experiment [3], -18.1% (inactive); in [7], -12.4% (inactive); in [8], 98.8% (active). Also, the inhibition of aggregation in [2] is -29.7% (inactive). Moreover, the nuclei count in experiment [2] stood at 95.4%; in experiment [3] it was 122%. Also, the fluorescence slope in experiment [4] is -0.405 (inactive); in experiment [6], 0.00653 (inactive). Further, in experiment [5], the NADPH fluorescence slope was -9.3e-05 (inactive).

Turning to `Cc1cc(Nc2ccccc2)n(CCC#N)n1`, the cell count in experiment [1] is 350. In addition, the inhibition is 1.6% (inactive) in experiment [1], -89.1% (inactive) in [3], 15.7% (inactive) in [7] and 14.3% (inactive) in experiment [8]. In addition, the inhibition of aggregation in experiment [2] was -7.9% (inactive). For the same compound, the nuclei count in experiment [2] stood at 96.4%; in experiment [3], 129%. In addition, the fluorescence slope in experiment [4] was -0.415 (inactive); in experiment [6], 0.00613 (inactive). In experiment [5], the NADPH fluorescence slope was -8.1e-05 (inactive).

In the case of `CCC(=O)Nc1cccc(Br)c1`, the cell count in experiment [1] is 323. Besides, the inhibition in experiment [1] is 2.9% (inactive); in experiment [3] it was -38.1% (inactive); in experiment [7], -18.4% (inactive); in experiment [8], -1.97% (inactive). The inhibition of aggregation in [2] is 17.6% (inactive). The nuclei count is 99.7% in experiment [2] and 123% in experiment [3]. For the same compound, the values for the fluorescence slope in [4] and in [6] were -0.541 (inactive) and 0.0051 (inactive), respectively. Moreover, in experiment [5], the NADPH fluorescence slope is -6e-05 (inactive).

Turning to `CC(C)CN1C(=O)c2ccc(C(=O)Nc3nccs3)cc2C1=O`, the cell count in experiment [1] was determined as 513. Further, the inhibition is 8.1% (inactive) in experiment [1], -335% (inactive) in experiment [3], 13.3% (inactive) in [7] and 5.57% (inactive) in experiment [8]. For the same compound, the inhibition of aggregation in [2] is -20.1% (inactive). Moreover, the nuclei count in [2] was 120%; in [3], 137%. The fluorescence slope in experiment [4] was -0.586 (inactive); in experiment [6], 0.00611 (inactive). For the same compound, in experiment [5], the NADPH fluorescence slope is -2.9e-06 (inactive).

On to `COc1cc(-c2nc(S(=O)(=O)c3ccccc3)c(N3CCOCC3)o2)cc(OC)c1OC`, for which the cell count in [1] was found to be 439. Besides, the inhibition was 6% (inactive) in [1], -286% (inactive) in [3], 14.4% (inactive) in experiment [7] and 15.3% (inactive) in experiment [8]. Besides, the inhibition of aggregation in [2] was -5.3% (inactive). The nuclei count in experiment [2] was 108%; in experiment [3] it was 126%. In addition, the fluorescence slope was -0.471 (inactive) in [4] and 0.0029 (inactive) in experiment [6]. Moreover, the NADPH fluorescence slope in experiment [5] was -0.000303 (inactive).

In the case of `Cc1ccc(-c2nnn(CC(=O)N(CC(=O)NC3CCCCC3)c3cnc4ccccc4c3)n2)o1`, the cell count in experiment [1] was 300. In addition, the inhibition in [1] was -7.6% (inactive); in experiment [3], -22.9% (inactive); in [7], 21% (inactive); in [8] it was 24.7% (inactive). The inhibition of aggregation in [2] is 27.2% (inactive). In addition, the nuclei count turned out to be 94.4% in experiment [2] and 107% in [3]. The fluorescence slope is -0.523 (inactive) in experiment [4] and 0.00469 (inactive) in [6]. For the same compound, the NADPH fluorescence slope in [5] is -2.2e-06 (inactive).

The values are drawn from PubChem BioAssay.
